The subject of assay [1] is surface expression of CaV1.2 (α11.2) in HEK293T/17 cells. The assay is described as follows: Cell surface biotinylation of HA-tagged α11.2 in HEK293T/17 cells. In kind it is cell-based, rat. The settings on record: NeutrAvidin pull-down, immunoblot, normalized to WT; N=7–13. An outline of the steps:
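HEK293T/17 cells co-transfected 1:1:1 (calcium phosphate) with α2δ1, β2a and WT or mutant CFP-HA-α11.2; medium changed at 7 h, Accutase-detached at 22 h, >95% trypan-blue-negative. 6×10^6 cells surface-labelled with 0.4 mg/mL sulfo-NHS-LC-biotin, 30 min on ice, pH 7.8; glycine-quenched, RIPA-lysed. 250 μg lysate on NeutrAvidin beads, 2 h, 4°C. Immunoblot for HA, loop II/III, GAPDH and α-tubulin; ECL exposures kept linear.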
(In general: A western blot detects proteins with antibodies after separation by electrophoresis.)

For the next assay, the target named is apoCaM (Homo sapiens, UniProt P0DP23). The assay is described as follows: Fluorescence polarization, binding of IQ domain-derived peptides to apoCaM. The settings on record: FP assay, relative to WT peptide. An outline of the steps: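 Wild-type or mutant α11.2 IQ peptides (AAs 1644-1668), N-terminally fluorescein-labelled, at 1 μM final, were mixed with twofold serial dilutions of untagged purified apoCaM starting from 100 μM. Polarization was read after ≥45 min (ex 485/20, em 528/20) and normalized to fractional binding. Kd came from fitting Y = B*X/(Kd + X); error bars are SD.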
Background: In fluorescence polarisation assays a small probe gives low polarisation when free and higher when bound to something large.

For assay [2], the system named is surface expression of CaV1.2 (α11.2) in HEK293T/17 cells. The experiment in a line: Flow cytometry of surface anti-HA staining of α11.2 in HEK293T/17 cells. In kind it is cell-based, rat. The settings on record: N=5–7; for reduction in surface labeling of HA-epitope: relative to WT channel labeling. In a few lines: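 HEK293T/17 cells were co-transfected 1:1:1 with α2δ1, β2a and CFP-HA-α11.2 (HA in the domain II S5-H5 extracellular loop) by calcium phosphate, with medium changed at 7 h. At 22 h, Accutase-detached, trypan-blue-counted live cells (6×10^6) were stained on ice for 1 h in the dark ± 2.5 μg/mL Alexa 647 anti-HA, then given 1 μg/mL PI. 50,000 PI-negative singlets were collected; HA-positive percentage of CFP-positive cells was normalized to WT.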
On the technique in general: A flow cytometer gives signals particle by particle.

In a further assay the test system is CaV1.2. The assay is described as follows: Whole-cell Ba2+ current recording in HEK293T/17 cells. The class given is cell-based, rat α11.2, rat β2a, rabbit α2δ1. The settings on record: for Erev (equilibrium/reversal potential) / Gmax (maximum conductance) / V1/2 (half-activation voltage): Boltzmann IV fit; for Erev (equilibrium/reversal potential) / Gmax (maximum conductance) / V1/2 (half-activation voltage) / current density relative to WT: N=6–7; for V1/2 (half-activation voltage): *** p<0.001 vs WT; for current density relative to WT: at 20 mV, ANOVA, Tukey and Bonferroni; for shift of V1/2 relative to WT: shift towards more depolarized levels. In a few lines: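 HEK293T/17 cells on poly-L-lysine coverslips were transfected 1:1:1 with β2a, α2δ1 and HA/CFP-tagged WT or mutant α11.2 (Lipofectamine 2000). Whole-cell Ba2+ currents were taken 48–72 h later from CFP-positive cells, held at −70 mV and stepped from −40 to +80 mV in 10 mV increments, with P/4 leak subtraction. Currents were capacitance-normalized, I–V curves Boltzmann-fitted, and data given as mean ± S.E.M. (ANOVA, Tukey/Bonferroni). Cells came from ≥3 independent transfections.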

For the next assay, the system named is L-type channel. The settings on record: ref [71], [72]; cited from earlier work.
Assay [3] has as its system L-type Ca^2+ channels at the surface of hippocampal pyramidal neurons. The settings on record: chelating intracellular Ca^2+, ref [27]; cited from earlier work.

Entries after “also recorded” stand apart in the source; their conditions may differ.

Turning to “I1654A: fluorescein-labeled α11.2 IQ domain peptide (AAs 1644-1668), I1654A mutant”, the “surface expression by biotinylation relative to WT” value in assay [1] is on record as “significant decreases in surface expression”. Also, in the assay with apoCaM, the “effect of mutation on apoCaM binding” value was “affected apoCaM binding; also recorded: reduced binding affinity to apoCaM”. Moreover, the “reduction in surface labeling of HA-epitope” value (“reduction in surface labeling” below) in assay [2] is given as ~ 35%. Moreover, in the assay on CaV1.2, the “Erev (equilibrium/reversal potential)” value was 75.7 ± 1.7 mV, the “Gmax (maximum conductance)” value is on record as 0.15 ± 0.01, the “V1/2 (half-activation voltage)” value is 11.2 ± 1.5*** mV and the “current density relative to WT” value is “significantly reduced current density”. Moreover, the “shift of V1/2 relative to WT” value in the assay on CaV1.2 is “quite pronounced and significant”.

Turning to “Y1649A: fluorescein-labeled α11.2 IQ domain peptide (AAs 1644-1668), Y1649A mutant”, the “surface expression by biotinylation relative to WT” value in assay [1] was “significant decreases in surface expression”. For the same compound, the “reduction in surface labeling” value in assay [2] is on record as ~ 35%. In addition, in the assay with CaV1.2, the “Erev (equilibrium/reversal potential)” value was determined as 66.5 ± 2.9 mV; the “Gmax (maximum conductance)” value stood at 0.08 ± 0.01; the “current density relative to WT” value is “significantly reduced current density”; the “shift of V1/2 relative to WT” value is “quite pronounced and significant”.

As to “Q1655A: fluorescein-labeled α11.2 IQ domain peptide (AAs 1644-1668), Q1655A mutant”, in assay [1], the “surface expression by biotinylation relative to WT” value is recorded as “did not exhibit statistically significant differences”. Besides, the “effect of mutation on apoCaM binding” value in the assay with apoCaM is “did not affect apoCaM binding”. In assay [2] (PI-negative, CFP-positive cells, normalized to WT), the “percentage of anti-HA and CFP co-positive events relative to WT” value was “not observed”. Further, in the assay with CaV1.2, the “Erev (equilibrium/reversal potential)” value is 67.2 ± 2.7 mV, the “Gmax (maximum conductance)” value worked out at 0.25 ± 0.02, the “V1/2 (half-activation voltage)” value is reported as −2.6 ± 1.6 mV and the “current density relative to WT” value is recorded as “did not show a significant reduction”.

Turning to “K1647A: fluorescein-labeled α11.2 IQ domain peptide (AAs 1644-1668), K1647A mutant”, the “surface expression by biotinylation relative to WT” value in assay [1] is “significant decreases in surface expression”. Also, the “reduction in surface labeling” value in assay [2] is recorded as ~ 35%. Besides, in the assay with CaV1.2, the “Erev (equilibrium/reversal potential)” value came to 69.2 ± 1.3 mV, the “Gmax (maximum conductance)” value came to 0.09 ± 0.01, the “V1/2 (half-activation voltage)” value is on record as 1.1 ± 1.4 mV and the “current density relative to WT” value is on record as “significantly reduced current density”. Moreover, the “shift of V1/2 relative to WT” value with CaV1.2 was “did not reach statistical significance”.

Turning to `COC(=O)C1=C(C)NC(C)=C([N+](=O)[O-])C1c1ccccc1C(F)(F)F` (stereo not drawn) [BayK8644], the “behavioral effect” value with L-type channel was “depressant-like behavior”.

With “F1648A: fluorescein-labeled α11.2 IQ domain peptide (AAs 1644-1668), F1648A mutant”, the “surface expression by biotinylation relative to WT” value in assay [1] is “did not exhibit statistically significant differences”. Further, the “effect of mutation on apoCaM binding” value with apoCaM was “did not affect apoCaM binding”. Moreover, in the assay on CaV1.2, the “Erev (equilibrium/reversal potential)” value stood at 73.5 ± 1.7 mV, the “Gmax (maximum conductance)” value is listed as 0.26 ± 0.02, the “V1/2 (half-activation voltage)” value turned out to be 3.0 ± 1.5 mV and the “current density relative to WT” value is listed as “did not show a significant reduction”.

In the case of `O=C(O)CN(CC(=O)O)c1ccccc1OCCOc1ccccc1N(CC(=O)O)CC(=O)O` [BAPTA], in assay [3], the “prevalence of L-type Ca2+ channels at the surface” value is recorded as “increased the prevalence of L-type Ca^2+ channels at the surface”.
